Results gathered from unrelated publications.
Target: Protein kinase C theta type (PRKCQ, Homo sapiens, UniProt Q04759)

Compound | read-out | technique | concentration | remaining binding [%]
O=C(c1ccc(Nc2ncc(Cl)c(-c3cc4ccccc4s3)n2)cc1)N1CCC(N2CCCC2)CC1 | binding | competition with immobilised ligand | 1 µM | 23
O=C(Nc1c[nH]nc1C(=O)NC1CCNCC1)c1cc(F)cc(F)c1 | binding | competition with immobilised ligand | 1 µM | 100
Cc1cnn2ncc(-c3ccnc(N(C)C)n3)c2c1 | binding |  | 1 µM | 99
O=C(c1ccc(Nc2nccc(-c3cc4ccccc4s3)n2)cc1)N1CCC(N2CCCC2)CC1 | binding | competition with immobilised ligand | 1 µM | 56
C[C@H]1CCN(c2nccc(-c3cnn4ncccc34)n2)C1 | binding |  | 1 µM | 100
Cc1cnc(Nc2ccc(C(=O)N3CCC(N4CCCC4)CC3)cc2)nc1-c1cc2ccccc2s1 | binding | competition with immobilised ligand | 1 µM | 27
COc1cnc(Nc2cccc(S(N)(=O)=O)c2)nc1N1CCN(c2ccccc2)CC1 | binding | competition with immobilised ligand | 1 µM | 94
CCOCCn1cc(C(=O)Nc2ccc(-n3nc(-c4cccnc4)cc3C(F)(F)F)cn2)ccc1=O | cell-free assay | competition with immobilised ligand | 1 µM | 73
CN(CCCC(F)(F)F)c1nccc(-c2cnn3ncccc23)n1 | binding |  | 1 µM | 100
CN(C)CC#Cc1ccc(OCCCc2sc(N3CCc4cccc(C(=O)Nc5nc6ccccc6s5)c4C3)nc2C(=O)O)c(F)c1 | cell-free assay | competition with immobilised ligand | 1 µM | 92
N[C@H]1CCN(c2nccc(-c3cnn4ncccc34)n2)C1 | binding |  | 1 µM | 74
O=C(Nc1ccc(Oc2ccc(F)cc2)cc1)N1CCc2ncccc2[C@H]1c1ccc(F)cc1 | cell-free assay | competition with immobilised ligand | 1 µM | 95
CN(C)c1nccc(-c2cnn3ncccc23)n1 | binding |  | 1 µM | 88
O=C(NC[C@@H]1[C@H]2CN(C(=O)OCc3cc(C(F)(F)F)cc(C(F)(F)F)c3)C[C@@H]12)c1ccc2[nH]nnc2c1 | cell-free assay | competition with immobilised ligand | 1 µM | 100
c1cncc(-c2cccc(Nc3nccc(NC4CCCCC4)n3)c2)c1 | binding | competition with immobilised ligand | 10 µM | 8.3
C=CC(=O)N1CCC(C(=O)NCC(=O)N2CCN(c3nc(-c4cnc(N)nc4C(F)F)nc(N4CCOCC4)n3)CC2)CC1 | binding | competition with immobilised ligand | 1 µM | 83
CO[C@H]1CC[C@H](CNc2ccc(S(=O)(=O)NC(=O)c3ccc(N4CCN(CC5=C(c6ccc(Cl)cc6)CC(C)(C)CC5)CC4)cc3Oc3cnc4[nH]ccc4c3)cc2[N+](=O)[O-])CC1 | cell-free assay | competition with immobilised ligand | 1 µM | 89
CC1CCCN1c1nccc(-c2cnn3ncccc23)n1 (stereo not shown) | binding |  | 1 µM | 100
Nc1c(C(=O)NCc2ccc(C(=O)NCCCC3CCCCC3)cc2)cnn1-c1ccccc1 | cell-free assay | competition with immobilised ligand | 0.1 µM | 100
C[C@@H](c1ccc(-n2cnc3c(N)ncnc32)cc1)N1CCc2nn(C)c(Cc3ccccc3)c2C1=O | binding | competition with immobilised ligand | 0.1 µM | 100
CN(C)c1nccc(-c2cnc3ncccn23)n1 | binding |  | 1 µM | 75
CS(=O)(=O)N1CCCC(NC(=O)[C@H](CCC2CCCCC2)NC(=O)c2ccc(CNc3ncnc4c3nnn4-c3ccccc3)cc2)C1 (stereo partly shown) | cell-free assay | competition with immobilised ligand | 0.1 µM | 90
